For data set [1], the target named is T1, Coagulation factor XII (Homo sapiens) (UniProt P00748).
T1 sequence (whole entry): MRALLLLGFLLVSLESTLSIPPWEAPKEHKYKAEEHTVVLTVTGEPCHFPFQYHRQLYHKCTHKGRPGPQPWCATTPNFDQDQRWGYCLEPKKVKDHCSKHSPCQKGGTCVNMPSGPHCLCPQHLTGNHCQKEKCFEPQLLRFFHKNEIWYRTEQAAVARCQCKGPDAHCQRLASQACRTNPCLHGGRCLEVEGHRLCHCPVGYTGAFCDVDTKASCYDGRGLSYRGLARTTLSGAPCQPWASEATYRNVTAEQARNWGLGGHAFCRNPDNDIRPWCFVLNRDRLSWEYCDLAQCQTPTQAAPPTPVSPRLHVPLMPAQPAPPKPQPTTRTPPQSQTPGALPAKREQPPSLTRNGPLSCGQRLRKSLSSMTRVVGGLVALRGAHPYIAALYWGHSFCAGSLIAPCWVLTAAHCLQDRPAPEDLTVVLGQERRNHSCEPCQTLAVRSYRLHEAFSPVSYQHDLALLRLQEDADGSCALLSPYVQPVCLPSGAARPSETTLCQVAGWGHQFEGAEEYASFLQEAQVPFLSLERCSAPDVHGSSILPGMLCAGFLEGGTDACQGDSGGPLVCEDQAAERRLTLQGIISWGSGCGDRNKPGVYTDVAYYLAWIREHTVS
Kind of data set: Inhibition of human factor 12a using S-2302 as substrate assessed as para-nitroaniline release at 50 uM preincubated for 10 mins followed by substrate addition measured after 30 mins by HPLC-UV analysis. In outline: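 Human FXIIa 145 nM in 0.5 mM Tris-Imidazole, 0.15 M NaCl, pH 7.9, preincubated 10 min at 25 C with compound (DMSO). S-2302 (2.5 mM) added and hydrolysis run 30 min, then stopped with 10% acetic acid. Wells diluted 1:1 in acetonitrile. Released p-NA quantified by C18 HPLC-UV at 375 nm (AUC). % inhibition = [1-(AUCdrug/AUCvehicle)]*100.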

Data set [2] in a line: Solubility of compound at pH 6.5. The data set is classed as physicochemical. Particulars: buffer.
The target of the next data set is T2, Coagulation factor XII (Homo sapiens, UniProt P00748).
T2 sequence (P00748 whole entry): T1 sequence (whole entry)
Kind of data set: Inhibition of human factor 12a using S-2302 as substrate assessed as para-nitroaniline release preincubated for 10 mins followed by substrate addition measured after 30 mins by HPLC-UV analysis. In outline:
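FXIIa IC50 assay. Human enzyme 145 nM in Tris-Imidazole/NaCl buffer, pH 7.9, 10 min at 25 C with compound, then S-2302 (2.5 mM) for 30 min and acetic acid stop. p-NA AUC measured by HPLC-UV at 375 nm. Nine concentrations from 100 nM upward, in duplicate. Sigmoid fit of % inhibition vs log concentration by non-linear regression; values reported as mean with 95% CI.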

The target in data set [3] is Prothrombin (Homo sapiens) (UniProt P00734). The data set can be described thus: Inhibition of human thrombin using S-2238 as substrate at 100 uM preincubated for 10 mins followed by substrate addition measured for 5 mins by microplate reader analysis. Put shortly: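 Compound (DMSO) preincubated 10 min at 25 C, then S-2238 (2.5 mM). OD405 monitored continuously for 5 min. Slope-based % inhibition against vehicle control.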

Data set [4] deals with Plasma kallikrein (Homo sapiens) (UniProt P03952). Kind of data set: Inhibition of human plasma kallikrein using S-2302 as substrate at 100 uM preincubated for 10 mins followed by substrate addition measured for 5 mins by microplate reader analysis. The data set is classed as cell-free. Put shortly: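 Human plasma kallikrein 50 nM in 0.05 M Tris-HCl, 0.5 mM EDTA, 0.05% Tween 20, 0.15 M NaCl, pH 7.4. 10 min preincubation with compound at 25 C, then S-2302 (4 mM). OD405 read continuously for 5 min. % inhibition = [1-(slope inhibitor/slope vehicle)]*100.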

Data set [5] deals with Coagulation factor X (Homo sapiens) (UniProt P00742). Kind of data set: Inhibition of human factor 10a using S-2765 as substrate at 100 uM preincubated for 10 mins followed by substrate addition measured for 5 mins by microplate reader analysis. In outline: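 Compound added from DMSO and held with enzyme 10 min at 25 C. S-2765 (1 mM) then added and OD405 followed continuously for 5 min. % inhibition = [1-(slope inhibitor/slope vehicle)]*100.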

Data set [6] addresses T3, Coagulation factor VII (Homo sapiens) (UniProt P08709).
T3 sequence (whole entry): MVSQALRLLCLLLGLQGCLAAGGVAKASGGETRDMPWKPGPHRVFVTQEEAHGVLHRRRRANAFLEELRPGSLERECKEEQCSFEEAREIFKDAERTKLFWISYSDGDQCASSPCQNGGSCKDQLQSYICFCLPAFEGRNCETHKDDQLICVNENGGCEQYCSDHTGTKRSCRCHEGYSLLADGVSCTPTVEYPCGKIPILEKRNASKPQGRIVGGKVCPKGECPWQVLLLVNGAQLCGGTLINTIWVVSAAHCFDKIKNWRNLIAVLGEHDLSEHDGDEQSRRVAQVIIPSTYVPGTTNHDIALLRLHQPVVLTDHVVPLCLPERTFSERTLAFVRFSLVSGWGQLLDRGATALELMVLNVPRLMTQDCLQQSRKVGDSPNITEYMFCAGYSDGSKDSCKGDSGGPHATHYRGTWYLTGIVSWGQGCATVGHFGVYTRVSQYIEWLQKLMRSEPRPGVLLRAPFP
Kind of data set: Inhibition of human factor 7a using chromozymt-PA as substrate at 100 uM preincubated for 10 mins followed by substrate addition measured for 10 mins by microplate reader analysis. In outline:
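Compound preincubated 10 min at 25 C. Chromozym t-PA (5 mM) added and OD405 monitored continuously for 10 min. Inhibition from slope ratio against vehicle.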

pIC50: −log10 of the molar value. Values after ≈ are worked out from the molar mass of the structure shown.

20 compounds from ChEMBL document CHEMBL3763081, “Synthesis, evaluation and structure-activity relationship of new 3-carboxamide coumarins as FXIIa inhibitors” (Eur J Med Chem, 2016) can be followed below.

Chain of Coagulation factor X (Homo sapiens) (P00742 41-179 limits assumed): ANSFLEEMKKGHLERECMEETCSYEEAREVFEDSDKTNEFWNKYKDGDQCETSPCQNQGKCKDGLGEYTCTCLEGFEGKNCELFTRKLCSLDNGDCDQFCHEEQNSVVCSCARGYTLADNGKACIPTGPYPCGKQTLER
Chain of Coagulation factor X (Homo sapiens) (P00742 235-488 limits assumed): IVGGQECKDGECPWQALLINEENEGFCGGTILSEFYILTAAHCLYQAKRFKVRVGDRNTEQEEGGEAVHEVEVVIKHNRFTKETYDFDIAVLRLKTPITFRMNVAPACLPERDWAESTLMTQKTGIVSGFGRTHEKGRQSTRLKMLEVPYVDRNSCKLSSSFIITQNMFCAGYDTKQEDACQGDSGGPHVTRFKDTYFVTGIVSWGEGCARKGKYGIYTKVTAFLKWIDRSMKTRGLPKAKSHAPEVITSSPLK
Chain of Plasma kallikrein (Homo sapiens) (P03952 20-390 limits assumed): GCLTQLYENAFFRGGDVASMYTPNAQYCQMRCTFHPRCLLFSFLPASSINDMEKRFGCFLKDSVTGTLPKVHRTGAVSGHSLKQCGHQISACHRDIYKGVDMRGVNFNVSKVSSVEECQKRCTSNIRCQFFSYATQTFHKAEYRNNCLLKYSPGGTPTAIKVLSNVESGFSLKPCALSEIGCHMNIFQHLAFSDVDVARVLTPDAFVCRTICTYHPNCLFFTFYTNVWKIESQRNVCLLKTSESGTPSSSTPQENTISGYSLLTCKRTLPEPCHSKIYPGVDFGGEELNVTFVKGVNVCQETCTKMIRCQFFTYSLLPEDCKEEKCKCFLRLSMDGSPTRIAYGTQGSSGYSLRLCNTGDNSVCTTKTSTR
Chain of Plasma kallikrein (Homo sapiens) (P03952 391-638 limits assumed): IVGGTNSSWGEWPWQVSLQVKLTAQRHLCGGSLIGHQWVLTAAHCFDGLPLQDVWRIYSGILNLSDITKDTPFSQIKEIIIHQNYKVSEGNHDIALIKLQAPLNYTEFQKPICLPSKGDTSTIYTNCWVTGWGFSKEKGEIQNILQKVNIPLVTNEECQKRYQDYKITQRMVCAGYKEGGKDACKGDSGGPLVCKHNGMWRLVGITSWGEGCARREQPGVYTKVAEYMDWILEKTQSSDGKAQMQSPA

Take `O=C(Nc1ccccc1)c1cc2cc(CN3CCOCC3)ccc2oc1=O`: the inhibition (in general, the share of the control response that was lost under treatment) in data set [1] was 18%. For the same compound, in data set [2], the concentration in solution (solubility) came to 48 µg/mL (≈ 132 µM).

Turning to `CN(C)CCNC(=O)c1cc2cc(Cl)cc(Cl)c2oc1=O`, the inhibition in data set [1] stood at 29%. Also, the solubility – broadly, the dissolved amount per volume that the medium holds – in data set [2] was found to be 2200 µg/mL (≈ 6680 µM).

Regarding `O=C(Nc1cccc(O)c1)c1cc2cc(Cl)cc(Br)c2oc1=O`, at Coagulation factor XII, the pIC50 (commonly −log10 of the IC50, conventionally taken in molar units) was 4.47. Further, the inhibition was 90% in data set [1]; below 10% in data set [3]; below 10% in data set [4]; below 10% in data set [5]; below 10% in data set [6]. In data set [2], the concentration in solution (solubility) came to 1.4 µg/mL (≈ 3.55 µM).

On to `O=C(Nc1ccccc1)c1cc2cc(CO)ccc2oc1=O`, for which the inhibition in data set [1] was determined as 14%. In addition, in data set [2], the solubility was found to be 52 µg/mL (≈ 176 µM).

On to `O=C(NCCN1CCOCC1)c1cc2cc(Cl)cc(Br)c2oc1=O`, for which the inhibition in data set [1] was found to be 17%. Also, in data set [2], the concentration in solution (solubility) came to 400 µg/mL (≈ 962 µM).

As for `O=C(Nc1ccccc1O)c1cc2cc(Cl)cc(Br)c2oc1=O`, on Coagulation factor XII, the pIC50 is 5.15. For the same compound, the inhibition is 99% in data set [1]; below 10% in data set [3]; below 10% in data set [4]; below 10% in data set [5]; below 10% in data set [6]. Besides, the solubility in data set [2] turned out to be 0.71 µg/mL (≈ 1.8 µM).

Turning to `O=C(Nc1ccccc1)c1cc2cc(CN3CCCCC3)ccc2oc1=O`, the inhibition in data set [1] came out at 28%. The compound further displayed a solubility in data set [2] of 700 µg/mL (≈ 1930 µM).

Turning to `O=C(NCCN1CCOCC1)c1cc2cc(Cl)cc(Cl)c2oc1=O`, in data set [1], the inhibition turned out to be 20%. The compound further had a solubility in data set [2] of 400 µg/mL (≈ 1080 µM).

For the compound `CCN(CC)Cc1ccc2oc(=O)c(C(=O)Nc3ccccc3)cc2c1`, in data set [1], the inhibition was found to be 14%. The compound also yielded a solubility in data set [2] of 2900 µg/mL (≈ 8280 µM).

Consider `O=C(Nc1ccccc1)c1cc2cc(Cl)cc(Br)c2oc1=O`, for which the pIC50 on Coagulation factor XII was 4.80. In addition, the inhibition was 90% in data set [1]; below 10% in data set [3]; below 10% in data set [4]; below 10% in data set [5]; below 10% in data set [6]. In addition, the concentration in solution in data set [2] (solubility) came to 0.59 µg/mL (≈ 1.56 µM).

On to `O=C(O)c1cc(Cl)ccc1NC(=O)c1cc2cc(Cl)cc(Br)c2oc1=O`, for which the inhibition in data set [1] was 75%. For the same compound, the concentration in solution in data set [2] (solubility) was 36 µg/mL (≈ 78.8 µM).

Regarding `CN(C)CCNC(=O)c1cc2cc(Cl)cc(Br)c2oc1=O`, in data set [1], the inhibition amounted to 26%. The same compound registered a solubility in data set [2] of 2400 µg/mL (≈ 6420 µM).

Take `O=C(Nc1ccccc1)c1cc2cc(CN3CCCC3)ccc2oc1=O`: in data set [1], the inhibition was found to be 21%. The solubility in data set [2] was 3400 µg/mL (≈ 9760 µM).

For `O=C(Nc1cc(Cl)ccc1O)c1cc2cc(Cl)cc(Br)c2oc1=O`, the pIC50 on Coagulation factor XII is 5.30. In addition, the inhibition in data set [1] is 99%; in data set [3] it was below 10%; in data set [4] it was below 10%; in data set [5], below 10%; in data set [6] it was below 10%. Further, the concentration in solution in data set [2] (solubility) came to 0.1 µg/mL (≈ 0.233 µM).

With `Cl.NCc1ccc2oc(=O)c(C(=O)Nc3ccccc3)cc2c1`, the inhibition in data set [1] came to 26%. This compound also returned a solubility in data set [2] of 9900 µg/mL.

`O=C(Nc1ccc(Cl)cc1O)c1cc2cc(Cl)cc(Br)c2oc1=O`: the negative logarithm of the IC50 (pIC50) at Coagulation factor XII was 5.10. For the same compound, the inhibition was 99% in data set [1]; below 10% in data set [3]; below 10% in data set [4]; below 10% in data set [5]; below 10% in data set [6]. The compound further had a solubility in data set [2] of 0.11 µg/mL (≈ 0.256 µM).

For `CN(C)CCNC(=O)c1cc2cc(Br)cc(Br)c2oc1=O`, the inhibition in data set [1] amounted to 30%. This compound had a solubility in data set [2] of 3000 µg/mL (≈ 7180 µM).

For the compound `NCCNC(=O)c1cc2cc(Cl)cc(Br)c2oc1=O.O=C(O)C(F)(F)F`, the inhibition in data set [1] was determined as 23%. For the same compound, the concentration in solution in data set [2] (solubility) came to 61900 µg/mL.

Consider `O=C(NCCN1CCOCC1)c1cc2cc(Br)cc(Br)c2oc1=O`, for which the inhibition in data set [1] was 14%. The compound also came in with a solubility in data set [2] of 500 µg/mL (≈ 1090 µM).

On to `O=C(Nc1ccc(O)cc1)c1cc2cc(Cl)cc(Br)c2oc1=O`, for which the pIC50 at Coagulation factor XII was 4.39. The inhibition in data set [1] is 90%; in data set [3], below 10%; in data set [4] it was below 10%; in data set [5], below 10%; in data set [6] it was below 10%. Moreover, in data set [2], the concentration in solution (solubility) came to 1.5 µg/mL (≈ 3.8 µM).
